Assay results reported in ChEMBL document CHEMBL2331388, “Flavone tetraglycosides and benzyl alcohol glycosides from the Mongolian medicinal plant Dracocephalum ruyschiana” (J Nat Prod, 2013).

Test system: Radical scavenging activity
Assay: Antioxidant activity assessed as DPPH radical scavenging activity after 30 mins by microplate reader
Assay type: functional
Method in brief: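 Modified Mensor method. Sample in absolute MeOH at several concentrations mixed 1:1 with 0.06 mM DPPH in MeOH (100 μL each). Absorbance read at 510 nm at exactly 30 min, then percent inhibition calculated. IC50 taken as the concentration scavenging 50% of DPPH radicals. Triplicate runs. Rutin and Trolox used as reference standards.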

Row | IC50 [µg/mL] | IC50 (read-out: IC50) [µM] | Structure (SMILES)
1 | – | 223 | OC[C@H]1O[C@@H](OCc2ccccc2)[C@H](O)[C@@H](O)[C@@H]1O
2 | – | 57.4 | O=C(/C=C/c1ccc(O)cc1)O[C@@H]1C[C@](O)(C(=O)O)C[C@@H](OC(=O)/C=C/c2ccc(O)c(O)c2)[C@H]1O
3 | > 200 | – | COc1ccc(-c2cc(=O)c3c(O)cc(O[C@@H]4O[C@H](CO[C@@H]5O[C@@H](C)[C@H](O)[C@@H](O)[C@H]5O)[C@@H](O)[C@H](O)[C@H]4O[C@@H]4O[C@H](CO)[C@@H](O)[C@H](O)[C@H]4O[C@@H]4O[C@H](CO)[C@@H](O)[C@H](O)[C@H]4O)cc3o2)cc1
4 | > 200 | – | COc1ccc(-c2cc(=O)c3c(O)cc(O[C@@H]4O[C@H](CO[C@@H]5O[C@@H](C)[C@H](O)[C@@H](O)[C@H]5O)[C@@H](O)[C@H](O)[C@H]4O[C@@H]4O[C@H](CO)[C@@H](O)[C@H](OC(C)=O)[C@H]4O[C@@H]4O[C@H](CO)[C@@H](O)[C@H](O)[C@H]4O)cc3o2)cc1
5 | > 200 | – | COc1ccc(-c2cc(=O)c3c(O)cc(O[C@@H]4O[C@H](CO[C@@H]5O[C@@H](C)[C@H](O)[C@@H](O)[C@H]5O)[C@@H](O)[C@H](O)[C@H]4O[C@@H]4O[C@H](COC(C)=O)[C@@H](O)[C@H](O)[C@H]4O[C@@H]4O[C@H](CO)[C@@H](O)[C@H](O)[C@H]4O)cc3o2)cc1
6 | > 200 | – | COc1ccc(-c2cc(=O)c3c(O)cc(O[C@@H]4O[C@H](CO[C@@H]5O[C@@H](C)[C@H](O)[C@@H](O)[C@H]5O)[C@@H](O)[C@H](O)[C@H]4O[C@@H]4O[C@H](COC(C)=O)[C@@H](O)[C@H](O)[C@H]4O[C@@H]4O[C@H](CO)[C@@H](O)[C@H](O)[C@H]4O)cc3o2)cc1O
7 | > 200 | – | CC(=O)OC[C@H]1O[C@@H](O[C@H]2[C@H](Oc3cc(O)c4c(=O)cc(-c5ccc(O)cc5)oc4c3)O[C@H](CO[C@@H]3O[C@@H](C)[C@H](O)[C@@H](O)[C@H]3O)[C@@H](O)[C@@H]2O)[C@H](O[C@@H]2O[C@H](CO)[C@@H](O)[C@H](O)[C@H]2O)[C@@H](O)[C@@H]1O
8 | > 200 | – | COc1ccc(-c2cc(=O)c3c(O)cc(O[C@@H]4O[C@H](CO[C@@H]5O[C@@H](C)[C@H](O)[C@@H](O)[C@H]5O)[C@@H](O)[C@H](O)[C@H]4O[C@@H]4O[C@H](CO)[C@@H](O)[C@H](O)[C@H]4O[C@@H]4O[C@H](CO)[C@@H](O)[C@H](O)[C@H]4O)cc3o2)cc1O
9 | > 200 | – | C[C@@H]1O[C@@H](OC[C@H]2O[C@@H](OCc3ccccc3)[C@H](O)[C@@H](O)[C@@H]2O)[C@H](OC(=O)/C=C/c2ccc(O)cc2)[C@H](O)[C@H]1O
10 | > 200 | – | C[C@@H]1O[C@@H](OC[C@H]2O[C@@H](OCc3ccccc3)[C@H](O)[C@@H](O)[C@@H]2O)[C@H](OC(=O)/C=C\c2ccc(O)cc2)[C@H](O)[C@H]1O
11 | > 200 | – | C[C@@H]1O[C@@H](OC[C@H]2O[C@@H](OCc3ccccc3)[C@H](O)[C@@H](O)[C@@H]2O)[C@H](O)[C@H](O)[C@H]1OC(=O)/C=C/c1ccc(O)cc1
12 | > 200 | – | C[C@@H]1O[C@@H](OC[C@H]2O[C@@H](Oc3ccc(COC(=O)c4ccccc4)cc3)[C@H](O)[C@@H](O)[C@@H]2O)[C@H](O)[C@H](O)[C@H]1O
13 | > 200 | – | CC(O)(CC(=O)O)CC(=O)OCc1ccc(O[C@@H]2O[C@H](CO)[C@@H](O)[C@H](O)[C@H]2O)cc1 (stereo partly specified)
14 | > 200 | – | COc1cc([C@H]2Oc3c(OC)cc(CCCO)cc3[C@@H]2CO)ccc1O[C@@H]1O[C@H](CO)[C@@H](O)[C@H](O)[C@H]1O
15 | > 200 | – | O=C(O)/C=C\c1ccc(O)cc1
16 | – | 32.4 | O=C(/C=C/c1ccc(O)c(O)c1)O[C@@H]1C[C@](O)(C(=O)O)C[C@@H](OC(=O)/C=C/c2ccc(O)c(O)c2)[C@H]1O
17 | – | 28.9 | O=C(/C=C/c1ccc(O)c(O)c1)O[C@@H]1[C@H](O)C[C@@](O)(C(=O)O)C[C@H]1OC(=O)/C=C/c1ccc(O)c(O)c1
18 | – | 284 | COc1cc([C@H]2Oc3c(OC)cc(CCCO)cc3[C@@H]2CO[C@@H]2O[C@H](CO)[C@@H](O)[C@H](O)[C@H]2O)ccc1O
19 | > 200 | – | O=Cc1ccc(O)cc1 [4-HYDROXYBENZALDEHYDE]
20 | > 200 | – | O=c1c(O[C@@H]2O[C@H](CO)[C@@H](O)[C@H](O)[C@H]2O)c(-c2ccc(O)cc2)oc2cc(O)cc(O)c12 [ASTRAGALIN]
21 | – | 45.5 | O=C(/C=C/c1ccc(O)c(O)c1)O[C@@H]1C[C@](O)(C(=O)O)C[C@@H](O)[C@H]1O [CHLOROGENIC ACID]
22 | – | 328 | C=CCc1ccc(O[C@@H]2O[C@H](CO)[C@@H](O)[C@H](O)[C@H]2O)c(OC)c1 [CITRUSIN C]
23 | > 200 | – | O=C(O)/C=C/c1ccc(O)cc1 [COUMARIC ACID]
24 | – | 62.4 | COc1cc(/C=C/C(=O)O)ccc1O [FERULATE]
25 | > 200 | – | C[C@@H]1O[C@@H](OC[C@H]2O[C@@H](OCc3ccccc3)[C@H](O)[C@@H](O)[C@@H]2O)[C@H](O)[C@H](O)[C@H]1O [HYDRANGEIFOLIN I]
26 | – | 60.6 | O=c1c(O[C@@H]2O[C@H](CO)[C@@H](O)[C@H](O)[C@H]2O)c(-c2ccc(O)c(O)c2)oc2cc(O)cc(O)c12 [ISOQUERCETIN]
27 | > 200 | – | COC(=O)/C=C/c1ccc(O)cc1 [METHYL P-HYDROXYCINNAMATE]
28 | – | 37.2 | O=C(O)[C@H]1O[C@@H](Oc2c(-c3ccc(O)c(O)c3)oc3cc(O)cc(O)c3c2=O)[C@H](O)[C@@H](O)[C@@H]1O [QUERCETIN GLUCURONIDE]
29 | – | 38.7 | C[C@@H]1O[C@@H](OC[C@H]2O[C@@H](Oc3c(-c4ccc(O)c(O)c4)oc4cc(O)cc(O)c4c3=O)[C@H](O)[C@@H](O)[C@@H]2O)[C@H](O)[C@H](O)[C@H]1O [RUTIN]
30 | – | 25.9 | Cc1c(C)c2c(c(C)c1O)CCC(C)(C(=O)O)O2 (stereo unspecified) [TROLOX]

Row | Structure (SMILES) | IC50 [µg/mL] | IC50 (read-out: IC50) [µM]
31 | Oc1ccc(Cc2ccc(O)cc2)cc1 | > 200 | –
